We go through one compound from ChEMBL document CHEMBL4007469, “Design and synthesis of dalbergin analogues and evaluation of anti-osteoporotic activity” (Bioorg Med Chem Lett, 2017).

The source made the active and inactive calls. No cut-off for these calls is given here.

Series [1] deals with Mus musculus. The series is described as follows: Anti-osteoporotic activity in ovariectomized postmenopausal Balb/c mouse model assessed as improvement in micro-artchitectural parameter in vertebrae by measuring trabecular thickness at 1 mg/kg, po qd via gavage for 6 weeks by micro CT-scan analysis (reference value: 0.047 +/- 0.001 millimeter). The series is classed as functional. The gist of the method: (§1)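 Female Balb/c mice, 8 weeks old, ovariectomized, 6 weeks osteopenia development, then 1.0 mg/kg/day or gum acacia vehicle by oral gavage once daily for 6 weeks (sham, OVx and treated groups). Bones collected after sacrifice for micro-CT of trabecular microarchitecture (BV/TV, Tb.N, Tb.Th, Tb.Sp, SMI) and biomechanical testing of femur and vertebrae (energy, stiffness); mean ± SE versus OVx.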

The test system of series [2] is Mus musculus. The series can be described thus: Anti-osteoporotic activity in ovariectomized postmenopausal Balb/c mouse model assessed as increase in OPG gene expression in femur bone at 1 mg/kg, po qd via gavage for 6 weeks by RT-PCR method. The series is classed as functional, organism-based. The gist of the method: (§2)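 Eight-week-old female Balb/c mice, ovariectomized and left 6 weeks for osteopenia to develop; groups sham+vehicle, OVx+vehicle, OVx+1.0 mg/kg/day, dosed once daily by oral gavage for 6 weeks in gum acacia/distilled water vehicle. Mice kept at 21°C, 12 h light/dark, chow and water ad libitum. Femoral bone mRNA or serum measured after sacrifice; mean ± SE versus OVx group.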

The test system of series [3] is Mus musculus. The series is described as follows: Anti-osteoporotic activity in ovariectomized postmenopausal Balb/c mouse model assessed as decrease in RANK mRNA expression at 1 mg/kg, po qd via gavage for 6 weeks by RT-PCR method. It is filed as functional, organism-based. The gist of the method:
as §2

Series [4] has as its system Mus musculus. The series is described as follows: Osteogenic activity in Balb/c mouse drill-hole fracture model assessed as increase in COL1 mRNA level at 1 mg/kg, po qd via gavage for 21 days by RT-PCR method relative to control.
For series [5], the system named is Mus musculus. The series can be described thus: Osteogenic activity in Balb/c mouse drill-hole fracture model assessed as structure model index at 1 mg/kg, po qd via gavage for 21 days by micro-CT method (reference value: 2.585 +/- 0.387).
The nature of series [6]: Induction of osteoblast differentiation in mouse calvarial cells assessed as increase in RunX2 mRNA expression at 1 pM after 24 hrs by qRT-PCR method relative to control. It is filed as functional, Calvarial cell. The method, boiled down:
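Mouse calvarial osteoblasts exposed to 1 pM for 24 h; BMP2, RunX2 and COL1 mRNA by quantitative PCR with GAPDH as internal control. Mean ± SE of three independent experiments versus untreated cells.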
(In general: Quantitative PCR measures a nucleic acid by following its amplification.)

Series [7] has as its system Mus musculus. The series is described as follows: Osteogenic activity in Balb/c mouse drill-hole fracture model assessed as increase in BMP4 mRNA level at 1 mg/kg, po qd via gavage for 21 days by RT-PCR method.
In series [8] the test system is Mus musculus. The series is described as follows: Estrogenic effect in uterine of ovariectomized postmenopausal Balb/c mouse model assessed as uterine weight at 1 mg/kg, po qd via gavage for 6 weeks (reference value: 0.025 +/- 0.02 mg). The series is classed as ADME, organism-based. Conditions: in vivo, 1008 h.
The subject of series [9] is Mus musculus. The series can be described thus: Anti-osteoporotic activity in ovariectomized postmenopausal Balb/c mouse model assessed as vertebrae compressive strength by measuring stiffness at 1 mg/kg, po qd via gavage for 6 weeks by micro CT-scan analysis (reference value: 345.7 +/- 5.08 N/mm). The series is classed as functional. The gist of the method: as §1
The test system of series [10] is Mus musculus. The series can be described thus: Estrogenic effect in uterine of ovariectomized postmenopausal Balb/c mouse model assessed as total uterine area at 1 mg/kg, po qd via gavage for 6 weeks (reference value: 837.2 +/- 36.09 um2). It is filed as ADME, organism-based. As to conditions: in vivo, 1008 h.
The test system of series [11] is Mus musculus. The series is described as follows: In vivo induction of osteogenesis in Balb/c mouse assessed as increase in bone formation rate in calvaria at 0.1 to 1 mg/kg/day, sc over calvarial surface for 5 consecutive days by fluorochromes tetracycline and calcein labeling based histomorphometric analysis. It is filed as functional, organism-based. The gist of the method:
(§3)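 Three-week-old Balb/c mice (3 per group) injected subcutaneously over the calvarial surface daily for 5 consecutive days at 0.1, 0.5, 1 and 5 mg/kg/day. Calvaria fixed in 4% formaldehyde, paraffin-embedded, H&E-stained; tetracycline and calcein (20 mg/kg each, ip) given for MAR/BFR histomorphometry; calvarial mRNA by RT-PCR. Mean ± SE, three independent experiments, versus untreated.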

Series [12] relates to Mus musculus. The series can be described thus: Osteogenic activity in Balb/c mouse drill-hole fracture model assessed as increase in OCN mRNA level at 1 mg/kg, po qd via gavage for 21 days by RT-PCR method relative to control.
For series [13], the system named is Mus musculus. The series is described as follows: In vivo induction of osteogenesis in Balb/c mouse assessed as bone formation at 0.5 to 1 mg/kg/day, sc over calvarial surface for 5 consecutive days by hematoxylin and eosin staining based fluorescence microscopic method. The series is classed as functional, organism-based. The method, boiled down:
as §3

Series [14] has as its system Mus musculus. The series can be described thus: Estrogenic effect in uterine of ovariectomized postmenopausal Balb/c mouse model assessed as luminal epithelial height at 1 mg/kg, po qd via gavage for 6 weeks (reference value: 0.55 +/- 0.03 umeter). The series is classed as ADME, organism-based. As to conditions: in vivo, 1008 h.
In series [15] the test system is Mus musculus. The series is described as follows: In vivo induction of osteogenesis in Balb/c mouse assessed as increase in OCN mRNA level in calvaria at 1 mg/kg/day, sc over calvarial surface for 5 consecutive days by RT-PCR method relative to control. The series is classed as functional. The method, boiled down: as §3
Series [16] concerns Mus musculus. The series can be described thus: Osteogenic activity in Balb/c mouse drill-hole fracture model assessed as increase in Runx2 mRNA level at 1 mg/kg, po qd via gavage for 21 days by RT-PCR method.
Series [17] concerns Mus musculus. The series can be described thus: In vivo induction of osteogenesis in Balb/c mouse assessed as increase in Runx2 mRNA level in calvaria at 1 mg/kg/day, sc over calvarial surface for 5 consecutive days by RT-PCR method relative to control. It is filed as functional. The gist of the method:
as §3

For series [18], the system named is Mus musculus. The series is described as follows: In vivo induction of osteogenesis in Balb/c mouse assessed as increase in COL1 mRNA level in calvaria at 1 mg/kg/day, sc over calvarial surface for 5 consecutive days by RT-PCR method relative to control. The series is classed as functional. The method, boiled down: as §3
The next series concerns Calvarial cell. The series can be described thus: Induction of mineralization in mouse calvarial cells assessed as calcium nodule formation at Emax incubated for 12 days by alizarin red-S staining based spectrophotometric method. The series is classed as functional. The method, boiled down: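 Primary mouse calvarial osteoblasts treated with or without compound for 12 days, fixed in 4% formaldehyde, stained with alizarin red-S, and the stain extracted and quantified by the acetic acid method.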

For series [19], the system named is Mus musculus. The series can be described thus: In vivo induction of osteogenesis in Balb/c mouse assessed as increase in mineral appositional rate in calvaria at 0.1 to 1 mg/kg/day, sc over calvarial surface for 5 consecutive days by fluorochromes tetracycline and calcein labeling based histomorphometric analysis. The series is classed as functional, organism-based. The gist of the method:
as §3

Series [20] concerns Mus musculus. The series can be described thus: Anti-osteoporotic activity in ovariectomized postmenopausal Balb/c mouse model assessed as bone formation rate at 1 mg/kg, po qd via gavage for 6 weeks by fluorochromes tetracycline and calcein labeling based histomorphometric analysis (reference value: 0.098 +/- 0.01 um3.um2/day). The series is classed as functional.
The subject of series [21] is Mus musculus. The series can be described thus: Osteogenic activity in Balb/c mouse drill-hole fracture model assessed as trabecular number at 1 mg/kg, po qd via gavage for 21 days by micro-CT method (reference value: 2.194 +/- 0.265 /millimeter).
Series [22] relates to Mus musculus. The series is described as follows: Anti-osteoporotic activity in ovariectomized postmenopausal Balb/c mouse model assessed as micro-artchitectural parameter in vertebrae by measuring bone volume fraction at 1 mg/kg, po qd via gavage for 6 weeks by micro CT-scan analysis (reference value: 13.92 +/-1.66%). The series is classed as functional. The gist of the method:
as §1

As to `COc1cc2oc(=O)cc(-c3ccccc3)c2cc1OCCCCCN1CCN(C)CC1`, the Activity in the series on Mus musculus [1] was 0.0522 mm; in the series with Mus musculus [8] it was 0.032 mg; in the series on Mus musculus [9], 381.35 N/mm; in the series on Mus musculus [10], 958.6 um2; with Mus musculus [14], 0.66 um; in the series on Mus musculus [20] it was 0.163 um3.um2/day. Besides, the Activity in the series with Mus musculus [21] was 3.442 /millimeter; in the series with Mus musculus [22], 23.43%. Further, the result in the series with Mus musculus [2], in the series on Mus musculus [3], in the series with Mus musculus [7], with Mus musculus [11], in the series on Mus musculus [13] and with Mus musculus [16] was Active. Also, the result in the series on Calvarial cell and in the series on Mus musculus [19] was Active. For the same compound, the “fold change (FC)” value with Mus musculus [4] turned out to be 6; in series [6], 2; with Mus musculus [12], 6; in the series with Mus musculus [15], 4; in the series on Mus musculus [17] it was 4; with Mus musculus [18], 4. Besides, the Activity_index in the series on Mus musculus [5] is reported as 0.496.
